Results as given in ChEMBL document CHEMBL4825680, “Structure-based discovery of potent and selective small-molecule inhibitors targeting signal transducer and activator of transcription 3 (STAT3)” (Eur J Med Chem, 2021).
Calls of active or inactive are those of the source. No cut-off for these calls is given here.

Legend:
[1] = target: T1, Signal transducer and activator of transcription 3 (Homo sapiens, UniProt P40763); experiment: Inhibition of STAT3 phosphorylation at Tyr705 residue in human HCC70 cells after 3 hrs by Western blotting analysis; type: cell-based; details: dose 0.3-3 µM
T1 sequence (P40763 whole entry): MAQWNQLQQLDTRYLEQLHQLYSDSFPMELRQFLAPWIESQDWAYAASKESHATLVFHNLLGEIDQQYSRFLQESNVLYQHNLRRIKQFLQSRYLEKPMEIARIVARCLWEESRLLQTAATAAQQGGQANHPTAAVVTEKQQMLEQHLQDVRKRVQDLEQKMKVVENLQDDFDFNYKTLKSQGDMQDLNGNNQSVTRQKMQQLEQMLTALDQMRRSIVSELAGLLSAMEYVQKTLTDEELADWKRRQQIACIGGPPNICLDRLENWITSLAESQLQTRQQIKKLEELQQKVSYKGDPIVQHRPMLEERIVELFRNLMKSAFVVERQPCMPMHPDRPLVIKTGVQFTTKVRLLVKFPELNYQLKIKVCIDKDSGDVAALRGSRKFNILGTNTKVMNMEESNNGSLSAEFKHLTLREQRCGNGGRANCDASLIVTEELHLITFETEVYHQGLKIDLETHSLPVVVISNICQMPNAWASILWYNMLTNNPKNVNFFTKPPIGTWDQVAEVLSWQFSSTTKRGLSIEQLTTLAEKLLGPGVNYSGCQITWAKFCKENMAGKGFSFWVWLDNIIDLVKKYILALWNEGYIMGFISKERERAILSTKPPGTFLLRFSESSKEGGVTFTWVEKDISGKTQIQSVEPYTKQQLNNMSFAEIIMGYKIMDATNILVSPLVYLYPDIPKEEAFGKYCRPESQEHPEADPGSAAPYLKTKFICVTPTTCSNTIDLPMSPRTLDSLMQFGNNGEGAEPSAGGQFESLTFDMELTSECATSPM

HCC70 [2] = experiment: Effect on total STAT3 level in human HCC70 cells at 0.3 to 3 uM measured after 3 hrs by Western blot analysis; type: functional, cell-based; details: dose 0.3-3 µM
Summary of the method: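 Breast cancer cells were treated with vehicle (0.1% DMSO) or compound, then lysed in RIPA with PMSF and phosphatase inhibitors. 20–50 μg protein was run on 8 or 12% SDS-PAGE, blotted to PVDF, blocked in 5% BSA, probed with primary antibodies overnight at 4 °C, then HRP secondaries, with ECL detection.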

[3] = target: T1, Signal transducer and activator of transcription 3; experiment: Inhibition of STAT3 phosphorylation at Ser727 residue in human MDA-MB-231-4175 cells at 3 uM after 3 hrs by Western blotting analysis; type: cell-based; details: MDA231-LM2-4175
[4] = target: T2, Signal transducer and activator of transcription 5A (Homo sapiens) (UniProt P42229); experiment: Inhibition of STAT5 phosphorylation at Y694 residue in human HCC70 cells at 0.3 to 3 uM after 3 hrs by Western blotting analysis; type: cell-based; details: dose 0.3-3 µM
T2 sequence (whole entry): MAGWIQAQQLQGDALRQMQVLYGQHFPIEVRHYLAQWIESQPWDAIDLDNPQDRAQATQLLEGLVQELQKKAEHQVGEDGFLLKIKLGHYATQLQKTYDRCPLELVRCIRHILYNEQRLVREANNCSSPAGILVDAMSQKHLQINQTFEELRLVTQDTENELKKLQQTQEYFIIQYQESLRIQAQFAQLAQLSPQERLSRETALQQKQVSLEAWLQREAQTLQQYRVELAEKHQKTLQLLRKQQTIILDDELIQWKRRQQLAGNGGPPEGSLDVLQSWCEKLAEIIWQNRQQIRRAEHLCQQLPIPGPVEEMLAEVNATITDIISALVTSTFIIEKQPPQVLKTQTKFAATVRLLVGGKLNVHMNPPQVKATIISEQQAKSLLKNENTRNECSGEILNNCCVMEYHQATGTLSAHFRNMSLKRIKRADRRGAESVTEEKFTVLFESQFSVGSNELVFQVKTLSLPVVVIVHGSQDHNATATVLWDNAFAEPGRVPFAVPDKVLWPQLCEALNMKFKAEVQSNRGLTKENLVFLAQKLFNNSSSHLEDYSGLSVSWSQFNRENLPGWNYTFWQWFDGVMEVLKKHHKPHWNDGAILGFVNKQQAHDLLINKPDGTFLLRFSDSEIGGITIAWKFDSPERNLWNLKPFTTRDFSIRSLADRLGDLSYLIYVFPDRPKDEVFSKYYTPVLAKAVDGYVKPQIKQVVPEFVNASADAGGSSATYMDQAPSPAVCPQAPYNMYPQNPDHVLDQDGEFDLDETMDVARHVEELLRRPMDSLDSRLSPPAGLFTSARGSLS

[5] = target: T1, Signal transducer and activator of transcription 3; experiment: Inhibition of Flag-tagged STAT3 dimerization (unknown origin) expressed in HEK293T cells preincubated for 3 hrs followed by IL-3 stimulation by immunoprecipitation analysis; type: cell-based; details: dose 1-3 µM
[6] = target: T1, Signal transducer and activator of transcription 3; experiment: Inhibition of STAT3 in human MDA231-LM2-4175 cells assessed as downregulation of c-Myc expression at 0.3 to 3 uM after 24 hrs by western blot analysis; type: cell-based; details: dose 0.3-3 µM
Summary of the method: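 TNBC cells given vehicle (0.1% DMSO) or graded compound levels for 24 h, lysed in RIPA with PMSF and phosphatase inhibitors. BCA-quantified lysate (20–50 µg) run on SDS-PAGE, transferred to PVDF, blocked in 5% BSA. Probed overnight at 4 °C for Bcl-xL, Mcl-1 and c-Myc, with β-actin. HRP secondary, ECL detection. Three independent experiments.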

MDA-MB-468 = experiment: Induction of apoptosis in human MDA-MB-468 cells assessed as viable cells at 3 uM after 48 hrs by Annexin-V-FITC/propidium iodide staining based flow cytometric analysis (reference value: 95.5%); type: functional; details: read-out: Activity
HCC70 [7] = experiment: Inhibition of cell invasion in human HCC70 cells incubated for 12 hrs by crystal violet staining based transwell assay; type: functional; details: dose 1-3 µM
Summary of the method: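 Cells seeded at 1.5×10^4–3×10^4 per well in the upper chamber of 8.0 µm pore Transwell inserts and treated with graded compound for 12 h. Non-invading cells removed with cotton. Invaded cells fixed in 4% paraformaldehyde, stained with crystal violet, photographed and counted. Triplicate.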

[8] = AUC(0 to infinity) in Sprague-Dawley rat at 10 mg/kg, po measured up to 24 hrs by LC-MS/MS analysis; type: ADME, organism-based; parameters: route oral, dose 10 mg/kg, time <=24; details: in vivo
Summary of the method: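 Male SD rats given a single oral dose of 10 mg/kg in DMSO/0.5% HPMC (5/95, v/v). Blood was drawn at 0.25, 0.5, 1, 2, 4, 8 and 24 h, and plasma was analysed by LC-MS/MS on a BEH phenyl column with a formic acid water/acetonitrile mobile phase.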

[9] = Antitumor activity against patient-derived breast cancer cells xenografted in NOD/SCID mouse assessed as tumor growth inhibition at 5 mg/kg, iv administered once daily for 20 days; type: functional; details: Homo sapiens, Breast cancer cell line, 480 h, time 20 day, read-out: TGI
Breast cancer cell line = experiment: Antitumor activity against patient-derived breast cancer cells xenografted in NOD/SCID mouse assessed as reduction in pY705-STAT3 expression at 5 to 15 mg/kg, iv administered once daily for 20 days by Western blotting analysis; type: functional, organism-based; details: Homo sapiens, dose 5-15 mg/kg, time 20.0 day

In the case of `O=C(Cc1c(-c2ccccc2)nc2ccccn12)Nc1ccc2c(c1)S(=O)(=O)C=C2`, the inhibition [1] is reported as “Dose-Dependent Effect”, the Activity (HCC70 [2]) is reported as “inactive” and the inhibition [3] is reported as “Active”. For the same compound, the inhibition [4] was “inactive”, the inhibition [5] was “Dose-Dependent Effect” and the inhibition [6] was “Active”. For the same compound, the viability at 3 µM (MDA-MB-468) was 38.6%, the inhibition (HCC70 [7]) was “Dose-Dependent Effect” and the AUC(0-inf) [8] was 56.1 ng·h/mL. The inhibition in vivo at 5 mg/kg [9] was 32.7% and the Activity (Breast cancer cell line) was “Active”.
